Measurements: paper PMC5167242 (Neoplasia (New York, N.Y.), 2016)
Several values for one entry are separate records, joined by “and”; a condition that tells them apart may be missing. Equal values may be shown once.

Columns and labels:
[1] = test system: breast cancer patients with FGF-aberrant (FGFR1 and/or FGF3/4/19 gene amplified) tumors; settings: among 12 breast cancer patients with FGF-aberrant tumors; cited from earlier work
[2] = after 21 days of treatment, just before the daily oral dose of 10 mg, cited from earlier work
[3] = test system: HEC1A endometrial carcinoma FGFR2 wt xenograft; test: HEC1A xenograft tumor growth; assay type: in vivo, mice; settings: for Best T/C%: HEC1A
Summary of the method: (§1)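 Female NCr-nu/nu mice (6 weeks old, specific pathogen free) received subcutaneous flank tumor fragments. Tumors were measured by caliper twice weekly, with volume = (length × width²)/2. Best %T/C = (median treated volume / median control volume) × 100.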

[4] = pharmacokinetics after 12 daily oral doses in lung xenograft bearing mice; assay type: in vivo; settings: for tumor/plasma ratio: lung xenografts
[5] = test system: FGFR1 amplified and FGFR2 amplified or mutated cancer cell lines; test: cell viability assay; assay type: cell-based, human
Summary of the method: (§2)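 Cell lines were grown in RPMI with 1% glutamine and 10% FBS. Cells were exposed to test compound (0.01–50 μM; 10 mM DMSO stock) 48 h after seeding. MTS was added 72 h after treatment and read at 490 nm after 2 h incubation. IC50 was calculated by software and reported as arithmetic mean + SEM.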

[6] = test system: SNU16 gastric carcinoma FGFR2 amplified xenograft; test: SNU16 xenograft tumor growth; assay type: in vivo, mice; settings: day 30 after implant
Summary of the method: as §1

[7] = test system: H1581 (NSCLC) FGFR1 amplified xenograft; test: H1581 xenograft tumor growth; assay type: in vivo, mice; settings: for Best T/C%: day 27 after implant
Summary of the method: as §1

DMS114 cells [8] = test: cell cycle perturbation, flow cytometry of DNA content, DMS114; assay type: cell-based, human; settings: DMS114, 1 μM (IC50); starting at 24 hours and persisting up to 48 hours
[9] = test system: H1299 (NSCLC) FGFR1 wt xenograft; test: H1299 xenograft tumor growth; assay type: in vivo, mice; settings: for Best T/C%: day 38 after implant
Summary of the method: as §1

DMS114 cells [10] = test: cell viability assay; assay type: cell-based; settings: Homo sapiens, DMS-114
Summary of the method: as §2

[11] = test system: MNK45 gastric carcinoma FGFR2 wt xenograft; test: MNK45 xenograft tumor growth; assay type: in vivo, mice
Summary of the method: as §1

[12] = test system: DMS114 (SCLC) FGFR1 amplified xenograft; test: DMS114 xenograft tumor growth; assay type: in vivo, mice
Summary of the method: as §1

[13] = test system: MFE296 endometrial carcinoma FGFR2 mutated xenograft; test: MFE296 xenograft tumor growth; assay type: in vivo, mice
Summary of the method: as §1

[14] = molecular target: VEGFR1-3 tyrosine kinases; settings: biochemical assays; cited from earlier work
H1299 cells [15] = test: TUNEL apoptosis assay, H1299; assay type: cell-based, human; settings: H1299, 10 μM (IC50); 4, 24, 48 and 72 hours
DMS114 cells [16] = test: TUNEL apoptosis assay, DMS114; assay type: cell-based, human; settings: DMS114, 1 μM (IC50); 4, 24, 48 and 72 hours
[17] = test system: tumor type cell lines with wt FGFR1 and wt FGFR2; test: cell viability assay; assay type: cell-based; settings: Homo sapiens, 72 h
Summary of the method: as §2

H1299 cells [18] = test: cell cycle perturbation, flow cytometry of DNA content, H1299; assay type: cell-based, human; settings: H1299, 10 μM (IC50); 4, 24, 48 and 72 hours
[19] = molecular target: PDGFRα/β tyrosine kinases; settings: biochemical assays; cited from earlier work
FGFR1-3 tyrosine kinases = settings: biochemical assays; cited from earlier work
H1299 cells [20] = test: cell viability assay; assay type: cell-based; settings: Homo sapiens, NCI-H1299
Summary of the method: as §2

[21] = NCr-nu/nu, mouse, tumor and plasma, po

In the case of `CNC(=O)c1cccc2cc(Oc3ccnc4cc(OCC5(N)CC5)c(OC)cc34)ccc12` [lucitanib], the “confirmed objective RECIST responses” value [1] is listed as 4, the “unconfirmed objective RECIST responses” value [1] is listed as 2 and the “tumor drug concentration relative to concomitant plasma drug concentration” value [2] is listed as 25 fold. For the same compound, the tumor drug concentration ([2]; breast cancer biopsy from a person) was 11 µM, the tumor regressions ([3]; HEC1A wt FGFR2, 20 mg/kg (data not shown)) was 2 out of 10 mice and the “Best T/C%” value ([3]; 2.5 mg/kg orally daily for 30 days, day 45 after implant) was 29 (45) %. For the same compound, the “Best T/C%” value ([3]; 5 mg/kg orally daily for 30 days, day 47 after implant) was 17 (47) %, the “Best T/C%” value ([3]; 10 mg/kg orally daily for 30 days, day 45 after implant) was 12 (45) % and the “Best T/C%” value ([3]; 20 mg/kg orally daily for 30 days, day 49 after implant) was 10 (49) %. For the same compound, the tumor/plasma ratio ([4]; 4 hours after the last of 12 daily oral doses) was 2.5, the tumor/plasma ratio ([4]; 24 hours after the last of 12 daily oral doses) was 24.8 and the “tumor drug concentration at 4 hours relative to in vitro IC50” value ([4]; FGFR1 amplified H1581 and DMS114 tumors, higher than IC50 values) was 3 to 26 fold. The Kp at 4 h [4, 21] was 2.5 ± 0.7, the Kp at 24 h [4, 21] was 24.8 ± 7.4 and the “IC50 lower in FGFR2 amplified or mutated cell lines than in FGFR2 wt cells” value ([5]; FGFR2 amplified or mutated cell lines vs FGFR2 wt cells) was 10 fold. For the same compound, the IC50 ([5]; Homo sapiens, 72 h) was 45 to 3160 nM, the “Best T/C%” value ([6]; SNU16, 2.5 mg/kg orally daily for 30 days) was 40 (30) % and the “Best T/C%” value ([6]; SNU16, 5 mg/kg orally daily for 30 days) was 32 (30) %. For the same compound, the “Best T/C%” value ([6]; SNU16, 10 mg/kg orally daily for 30 days) was 16 (30) %, the “Best T/C%” value ([6]; SNU16, 20 mg/kg orally daily for 30 days) was 14 (30) % and the “Best T/C%” value ([7]; H1581, 2.5 mg/kg orally daily for 30 days) was 46 (27) %. The “Best T/C%” value ([7]; H1581, 5 mg/kg orally daily for 30 days) was 24% and 24 (27) %, the “Best T/C%” value ([7]; H1581, 10 mg/kg orally daily for 30 days) was 21 (27) % and the “Best T/C%” value ([7]; H1581, 20 mg/kg orally daily for 30 days) was 16 (27) %. The tumor regressions ([7]; H1581 lung xenograft, any dose schedule, best effect tumor stabilization) was “No tumor regressions”, the “perturbation of the cell cycle” value (DMS114 cells [8]) was “G1 block” and the “Best T/C%” value ([9]; H1299, 2.5 mg/kg orally daily for 30 days) was 55 (38) %. For the same compound, the “Best T/C%” value ([9]; H1299, 5 mg/kg orally daily for 30 days) was 41% and 41 (38) %, the “Best T/C%” value ([9]; H1299, 10 mg/kg orally daily for 30 days) was 28 (38) % and the “Best T/C%” value ([9]; H1299, 20 mg/kg orally daily for 30 days) was 24 (38) %. For the same compound, the tumor regressions ([9]; H1299 lung xenograft, any dose schedule, best effect tumor stabilization) was “No tumor regressions”, the IC50 (DMS114 cells [10]) was 1000 nM and the “Best T/C%” value ([11]; MNK45, 2.5 mg/kg orally daily for 30 days, day 28 after implant) was 22 (28) %. The “Best T/C%” value ([11]; MNK45, 5 mg/kg orally daily for 30 days, day 28 after implant) was 12 (28) %, the “Best T/C%” value ([11]; MNK45, 10 mg/kg orally daily for 30 days, day 32 after implant) was 10 (32) % and the “Best T/C%” value ([11]; MNK45, 20 mg/kg orally daily for 30 days, day 32 after implant) was 7 (32) %. The tumor regressions ([11]; MNK45 wt FGFR2, 20 mg/kg (data not shown)) was 3 out of 10 mice, the “Best T/C%” value ([12]; DMS114, 2.5 mg/kg orally daily for 30 days, day 44 after implant) was 45 (44) % and the “Best T/C%” value ([12]; DMS114, 5 mg/kg orally daily for 30 days, day 46 after implant) was 20% and 20 (46) %. For the same compound, the “Best T/C%” value ([12]; DMS114, 10 mg/kg orally daily for 30 days, day 44 after implant) was 16 (44) %, the “Best T/C%” value ([12]; DMS114, 20 mg/kg orally daily for 30 days, day 44 after implant) was 12 (44) % and the tumor regressions ([12]; DMS114 lung xenograft, any dose schedule, best effect tumor stabilization) was “No tumor regressions”. For the same compound, the “Best T/C%” value ([13]; MFE296, 2.5 mg/kg orally daily for 30 days, day 28 after implant) was 36 (28) %, the “Best T/C%” value ([13]; MFE296, 5 mg/kg orally daily for 30 days, day 25 after implant) was 34 (25) % and the “Best T/C%” value ([13]; MFE296, 10 mg/kg orally daily for 30 days, day 30 after implant) was 22 (30) %. For the same compound, the “Best T/C%” value ([13]; MFE296, 20 mg/kg orally daily for 30 days, day 25 after implant) was 17 (25) %, the Kd [14] was less than 100 nM and the “apoptosis by TUNEL assay” value (H1299 cells [15]) was “no apoptosis was detected”. For the same compound, the “apoptosis by TUNEL assay” value (DMS114 cells [16]) was “no apoptosis was detected”, the IC50 [17] was 3 to 23 µM and the “perturbation of the cell cycle” value (H1299 cells [18]) was “late S-G2/M blockade”. The Kd [19] was less than 100 nM, the Kd (FGFR1-3 tyrosine kinases) was less than 100 nM and the IC50 (H1299 cells [20]) was 10 µM.
